From ChEMBL document CHEMBL5696442, “Discovery of type II inhibitors of TGFβ-activated kinase 1 (TAK1) and mitogen-activated protein kinase kinase kinase kinase 2 (MAP4K2)” (J Med Chem, 2015)

Columns and labels:
[1] = biological target: T1, Mitogen-activated protein kinase 13 (Homo sapiens) (UniProt O15264); experiment: Inhibition of p38delta Lys2 labeling site in human Huh-7 cell lysate at 1 uM by KiNativ Profiling analysis relative to control; assay type: subcellular
T1 sequence (whole entry): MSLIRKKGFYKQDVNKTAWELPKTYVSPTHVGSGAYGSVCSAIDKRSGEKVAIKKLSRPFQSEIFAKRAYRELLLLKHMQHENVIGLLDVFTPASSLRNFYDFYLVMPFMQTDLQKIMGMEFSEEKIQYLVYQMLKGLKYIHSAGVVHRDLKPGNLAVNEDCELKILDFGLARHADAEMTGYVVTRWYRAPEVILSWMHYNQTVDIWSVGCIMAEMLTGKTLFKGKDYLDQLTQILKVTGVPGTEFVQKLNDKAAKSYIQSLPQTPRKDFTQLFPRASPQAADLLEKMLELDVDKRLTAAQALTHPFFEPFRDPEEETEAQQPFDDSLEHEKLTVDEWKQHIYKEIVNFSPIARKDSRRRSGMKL

[2] = biological target: T2, Interleukin-1 receptor-associated kinase 4 (Homo sapiens) (UniProt Q9NWZ3); experiment: Inhibition of IRAK4 Lys2 labeling site in human A-375 cells at 5 uM by KiNativ Profiling analysis relative to control; assay type: cell-based
T2 sequence (whole entry): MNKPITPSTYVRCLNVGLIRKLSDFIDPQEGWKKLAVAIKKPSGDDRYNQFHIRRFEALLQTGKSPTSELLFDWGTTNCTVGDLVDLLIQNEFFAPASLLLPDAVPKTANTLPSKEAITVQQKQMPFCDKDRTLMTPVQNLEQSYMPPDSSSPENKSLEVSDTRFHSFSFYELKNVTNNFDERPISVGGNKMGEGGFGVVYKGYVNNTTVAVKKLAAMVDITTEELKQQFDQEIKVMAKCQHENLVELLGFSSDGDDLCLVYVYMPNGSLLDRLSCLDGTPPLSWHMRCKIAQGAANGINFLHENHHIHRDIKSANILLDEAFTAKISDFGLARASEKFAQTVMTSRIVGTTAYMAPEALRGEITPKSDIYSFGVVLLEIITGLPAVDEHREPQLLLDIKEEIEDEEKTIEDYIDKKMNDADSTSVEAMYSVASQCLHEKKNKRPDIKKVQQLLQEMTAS
Method in brief: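 Live A375 melanoma cells were treated with compound at 5 or 0.5 μM, then lysed. Lysates were labeled with a lysine-reactive ATP or ADP-biotin probe. Read-out was the compound's protection of kinase labeling sites from probe labeling (KiNativ).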

[3] = biological target: 3-phosphoinositide-dependent protein kinase 1 (Homo sapiens) (UniProt O15530); experiment: Inhibition of PDK1 Protein Kinase Domain in human A-375 cells at 0.5 uM by KiNativ Profiling analysis relative to control
[4] = biological target: T3, Mitogen-activated protein kinase kinase kinase 2 (Homo sapiens) (UniProt Q9Y2U5); experiment: Inhibition of MAP3K2 Lys2 labeling site in human A-375 cells at 5 uM by KiNativ Profiling analysis relative to control; assay type: cell-based
T3 sequence (whole entry): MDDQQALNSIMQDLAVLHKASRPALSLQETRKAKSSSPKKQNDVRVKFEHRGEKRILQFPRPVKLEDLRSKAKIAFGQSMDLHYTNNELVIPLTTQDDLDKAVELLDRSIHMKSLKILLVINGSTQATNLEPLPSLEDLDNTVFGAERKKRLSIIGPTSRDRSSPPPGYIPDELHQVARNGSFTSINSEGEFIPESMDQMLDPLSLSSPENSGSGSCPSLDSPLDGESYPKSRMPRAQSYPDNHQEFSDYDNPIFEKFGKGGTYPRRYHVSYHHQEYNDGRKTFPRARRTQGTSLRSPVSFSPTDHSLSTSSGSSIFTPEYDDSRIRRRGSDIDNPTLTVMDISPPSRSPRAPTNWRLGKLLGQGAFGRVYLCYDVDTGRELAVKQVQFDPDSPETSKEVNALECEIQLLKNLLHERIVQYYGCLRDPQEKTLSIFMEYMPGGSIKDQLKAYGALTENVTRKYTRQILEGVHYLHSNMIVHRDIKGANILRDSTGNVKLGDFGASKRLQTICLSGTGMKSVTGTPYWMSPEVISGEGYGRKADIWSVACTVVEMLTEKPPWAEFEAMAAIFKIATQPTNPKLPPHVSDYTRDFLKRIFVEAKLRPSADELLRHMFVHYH

[5] = biological target: Protein kinase C beta type (Homo sapiens) (UniProt P05771); experiment: Inhibition of PKCb Lys2 labeling site in human A-375 cells at 5 uM by KiNativ Profiling analysis relative to control; assay type: cell-based
[6] = biological target: Mitogen-activated protein kinase kinase kinase kinase 4 (Homo sapiens, UniProt O95819); experiment: Inhibition of ZC1 Lys2 labeling site in human A-375 cells at 0.5 uM by KiNativ Profiling analysis relative to control; assay type: cell-based
[7] = biological target: Serine/threonine-protein kinase 25 (Homo sapiens) (UniProt O00506); experiment: Inhibition of YSK1 Lys2 labeling site in human A-375 cells at 0.05 uM by KiNativ Profiling analysis relative to control; assay type: cell-based
Serine/threonine-protein kinase 25 (Homo sapiens), sequence (O00506 whole entry, looked up): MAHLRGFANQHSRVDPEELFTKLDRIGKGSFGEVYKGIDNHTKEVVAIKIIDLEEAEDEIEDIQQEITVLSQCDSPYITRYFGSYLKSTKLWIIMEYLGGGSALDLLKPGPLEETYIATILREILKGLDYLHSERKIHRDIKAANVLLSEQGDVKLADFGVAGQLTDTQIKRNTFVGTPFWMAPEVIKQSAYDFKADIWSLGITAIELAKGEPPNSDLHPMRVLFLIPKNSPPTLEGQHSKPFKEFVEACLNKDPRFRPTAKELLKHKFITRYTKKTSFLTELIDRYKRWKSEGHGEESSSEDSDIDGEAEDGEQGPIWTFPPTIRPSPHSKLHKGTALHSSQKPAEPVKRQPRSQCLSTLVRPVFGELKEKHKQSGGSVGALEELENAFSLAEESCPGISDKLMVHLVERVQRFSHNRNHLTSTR

3-phosphoinositide-dependent protein kinase 1 (Homo sapiens), sequence (O15530 whole entry, looked up, the tested form may be a part): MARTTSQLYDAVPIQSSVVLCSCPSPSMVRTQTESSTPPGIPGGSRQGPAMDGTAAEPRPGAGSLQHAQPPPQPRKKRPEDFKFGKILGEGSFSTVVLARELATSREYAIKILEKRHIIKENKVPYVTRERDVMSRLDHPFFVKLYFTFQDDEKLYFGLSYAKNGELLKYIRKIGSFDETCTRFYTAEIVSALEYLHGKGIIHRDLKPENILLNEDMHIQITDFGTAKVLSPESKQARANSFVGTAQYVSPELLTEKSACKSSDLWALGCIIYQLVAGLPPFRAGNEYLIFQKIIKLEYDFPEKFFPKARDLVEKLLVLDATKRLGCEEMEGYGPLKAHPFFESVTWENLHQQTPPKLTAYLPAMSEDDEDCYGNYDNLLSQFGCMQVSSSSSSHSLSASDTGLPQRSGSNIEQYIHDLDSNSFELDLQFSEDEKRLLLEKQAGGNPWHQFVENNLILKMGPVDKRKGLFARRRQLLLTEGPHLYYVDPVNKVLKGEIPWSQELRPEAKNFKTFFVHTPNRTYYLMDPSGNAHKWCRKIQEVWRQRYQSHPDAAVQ
Mitogen-activated protein kinase kinase kinase kinase 4, sequence (O95819 2-1239 limits assumed): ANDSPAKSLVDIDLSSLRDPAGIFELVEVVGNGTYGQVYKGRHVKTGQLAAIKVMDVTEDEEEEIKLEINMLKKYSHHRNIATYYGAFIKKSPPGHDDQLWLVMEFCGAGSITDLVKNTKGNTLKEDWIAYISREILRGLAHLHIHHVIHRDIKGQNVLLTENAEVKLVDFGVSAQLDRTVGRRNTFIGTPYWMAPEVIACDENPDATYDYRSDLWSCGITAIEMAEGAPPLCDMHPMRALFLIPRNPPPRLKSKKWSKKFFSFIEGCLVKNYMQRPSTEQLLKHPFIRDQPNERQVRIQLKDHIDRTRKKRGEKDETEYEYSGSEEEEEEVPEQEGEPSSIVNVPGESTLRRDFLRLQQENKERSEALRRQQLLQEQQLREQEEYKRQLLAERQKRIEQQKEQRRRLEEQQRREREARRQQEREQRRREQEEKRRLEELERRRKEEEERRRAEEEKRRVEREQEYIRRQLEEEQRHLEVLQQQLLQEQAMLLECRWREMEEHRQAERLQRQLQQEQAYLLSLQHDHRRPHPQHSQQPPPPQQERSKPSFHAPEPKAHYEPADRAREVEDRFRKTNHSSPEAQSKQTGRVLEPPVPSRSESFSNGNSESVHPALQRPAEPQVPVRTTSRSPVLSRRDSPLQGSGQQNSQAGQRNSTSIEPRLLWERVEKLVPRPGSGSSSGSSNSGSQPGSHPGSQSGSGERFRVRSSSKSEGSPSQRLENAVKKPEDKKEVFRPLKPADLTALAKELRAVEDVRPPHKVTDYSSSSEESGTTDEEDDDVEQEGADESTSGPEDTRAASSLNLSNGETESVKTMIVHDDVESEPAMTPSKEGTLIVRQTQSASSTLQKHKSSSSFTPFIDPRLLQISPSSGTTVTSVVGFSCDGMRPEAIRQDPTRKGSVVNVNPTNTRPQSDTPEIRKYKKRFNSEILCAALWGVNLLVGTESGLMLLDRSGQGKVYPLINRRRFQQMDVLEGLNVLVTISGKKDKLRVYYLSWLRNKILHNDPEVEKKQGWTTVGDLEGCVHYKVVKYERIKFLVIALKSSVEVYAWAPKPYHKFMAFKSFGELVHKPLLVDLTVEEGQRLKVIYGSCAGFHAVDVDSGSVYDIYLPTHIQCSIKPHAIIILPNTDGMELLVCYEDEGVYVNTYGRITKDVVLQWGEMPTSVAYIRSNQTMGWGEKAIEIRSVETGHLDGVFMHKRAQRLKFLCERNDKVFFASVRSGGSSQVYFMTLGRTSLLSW
Protein kinase C beta type (Homo sapiens), sequence (P05771 2-671 limits assumed): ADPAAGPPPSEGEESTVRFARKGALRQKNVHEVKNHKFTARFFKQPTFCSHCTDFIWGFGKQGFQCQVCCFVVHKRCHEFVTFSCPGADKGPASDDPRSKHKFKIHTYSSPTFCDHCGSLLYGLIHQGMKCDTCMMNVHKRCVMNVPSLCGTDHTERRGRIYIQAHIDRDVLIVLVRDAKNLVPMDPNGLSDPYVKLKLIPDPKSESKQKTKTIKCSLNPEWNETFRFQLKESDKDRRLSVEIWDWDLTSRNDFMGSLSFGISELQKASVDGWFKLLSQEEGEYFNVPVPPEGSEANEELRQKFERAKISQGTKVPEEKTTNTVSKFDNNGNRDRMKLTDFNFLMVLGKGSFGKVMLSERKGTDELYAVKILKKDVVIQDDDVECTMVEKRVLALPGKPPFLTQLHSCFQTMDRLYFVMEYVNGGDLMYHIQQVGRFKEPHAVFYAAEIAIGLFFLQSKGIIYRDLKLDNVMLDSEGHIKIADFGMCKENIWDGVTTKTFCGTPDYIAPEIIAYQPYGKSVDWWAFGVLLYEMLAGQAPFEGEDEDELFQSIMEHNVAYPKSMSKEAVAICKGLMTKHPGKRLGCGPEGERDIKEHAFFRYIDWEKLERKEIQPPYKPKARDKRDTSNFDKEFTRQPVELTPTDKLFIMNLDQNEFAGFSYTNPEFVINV

Row | SMILES | inhibition [1] | inhibition [2] | inhibition [3] | inhibition [4] | inhibition [5] | inhibition [6] | inhibition [7]
1 | CNc1cc(Oc2cc(C(=O)Nc3cc(N4CCN(C)CC4)cc(C(F)(F)F)c3)ccc2C)ncn1 | 12.8% | – | – | – | – | – | –
2 | CCN1CCN(Cc2ccc(NC(=O)c3ccc(C)c(Oc4ccnc5[nH]ccc45)c3)cc2C(F)(F)F)CC1 | – | -0.2% | 15.4% | -4.8% | 51% | 70.8% | -0.7%
3 | CNc1cc(Oc2cc(C(=O)Nc3cc(-n4cnc(C)c4)cc(C(F)(F)F)c3)ccc2C)ncn1 | 5.5% | – | – | – | – | – | –
4 | CCN1CCN(Cc2ccc(NC(=O)c3ccc(C)c(/C=C/c4cnc5[nH]ccc5c4OC)c3)cc2C(F)(F)F)CC1 | – | 34.1% | 4.4% | 11.8% | 50.2% | 48.1% | 9.1%
